Measured values gathered from unrelated publications.
Compare with care: the assays were run in different laboratories.
Method: competition with immobilised ligand
RPS6KA1 C-terminal kinase domain: Ribosomal protein S6 kinase alpha-1, C-terminal kinase domain (RPS6KA1, Homo sapiens, UniProt Q15418)
RPS6KA1 N-terminal kinase domain: Ribosomal protein S6 kinase alpha-1, N-terminal kinase domain (RPS6KA1, Homo sapiens, UniProt Q15418)

CNC(=O)[C@@H]1CC[C@@H](n2c(-c3ccc4cnccc4c3)nc3ccc(C(=O)NCc4cccc(C(N)=O)c4)cc32)C1  remaining binding (RPS6KA1 C-terminal kinase domain; binding; 1 µM): 100%
O=C(c1ccc(Nc2ncc(Cl)c(-c3ccc(Cl)s3)n2)cc1)N1CCC(N2CCCC2)CC1  remaining binding (RPS6KA1 N-terminal kinase domain; binding; 1 µM): 53%
c1cncc(-c2cccc(Nc3nccc(NC4CCCCC4)n3)c2)c1  remaining binding (RPS6KA1 C-terminal kinase domain; binding; 10 µM): 99%
COc1ncc2cc3ccccc3nc2c1C#N  remaining binding (RPS6KA1 N-terminal kinase domain; cell-free assay; 5 µM): 91%
COc1cnc(Nc2cccc(S(N)(=O)=O)c2)nc1N1CCN(c2ccccc2)C(=O)C1  remaining binding (RPS6KA1 C-terminal kinase domain; binding; 1 µM): 92%
C[C@@H](c1ccc(-n2cnc3c(N)ncnc32)cc1)N1CCc2nn(C)c(Cc3ccccc3)c2C1=O  remaining binding (RPS6KA1 C-terminal kinase domain; binding; 0.1 µM): 100%
O=C(N1CCS(=O)(=O)CC1)N1C[C@H](c2ccc(OC(F)(F)F)cc2)C[C@H](c2nc(C3CC3)no2)C1  remaining binding (RPS6KA1 C-terminal kinase domain; cell-free assay; 1 µM): 100%
CN(C)c1nccc(-c2cnn3ncccc23)n1  remaining binding (RPS6KA1 C-terminal kinase domain; binding; 1 µM): 100%
C=CC(=O)N1CCC(C(=O)NCC(=O)N2CCN(c3nc(-c4cnc(N)nc4C(F)F)nc(N4CCOCC4)n3)CC2)CC1  remaining binding (RPS6KA1 N-terminal kinase domain; binding; 1 µM): 100%
O=C(NCC1CCOCC1)c1n[nH]cc1NC(=O)c1c(F)cccc1F  remaining binding (RPS6KA1 C-terminal kinase domain; binding; 1 µM): 93%
COc1ccnn2ncc(-c3ccnc(N(C)C)n3)c12  remaining binding (RPS6KA1 N-terminal kinase domain; binding; 1 µM): 100%
CS(=O)(=O)NCC[C@H](NC(=O)c1cncc2c1cnn2-c1ccc(F)cc1)c1ccnc(S(C)(=O)=O)c1  remaining binding (RPS6KA1 N-terminal kinase domain; cell-free assay; 1 µM): 100%
O=C(c1ccc(Nc2ncc(Cl)c(-c3cc4ccccc4s3)n2)cc1)N1CCC(N2CCCC2)CC1  remaining binding (RPS6KA1 C-terminal kinase domain; binding; 1 µM): 82%
CCC(=N\O)/C(C)=C/c1ccc(F)cc1  remaining binding (RPS6KA1 N-terminal kinase domain; cell-free assay; 1 µM): 100%
CCN1CCN(Cc2ccc(C(=O)Nc3ccc(C)c(Oc4ccc5c(c4)CC(=O)N5)c3)cc2C(F)(F)F)CC1  remaining binding (RPS6KA1 C-terminal kinase domain; binding; 1 µM): 95%
CN(c1nccc(-c2cnn3ncccc23)n1)C1CC1  remaining binding (RPS6KA1 N-terminal kinase domain; binding; 1 µM): 100%
FC(F)(F)Oc1cccc(-c2cnc3ccc(-c4ccncc4)nn23)c1  remaining binding (RPS6KA1 C-terminal kinase domain; binding; 5 µM): 41%
Nc1ncc2c(n1)-c1c([nH]c3ccc(C#CC4CC4)cc13)CCCC2  remaining binding (RPS6KA1 N-terminal kinase domain; binding; 1 µM): 90%
CC(C)CC(=O)N1CCc2nc(-c3ccc(Br)cc3)nc(N(C)Cc3ccccc3)c2C1  remaining binding (RPS6KA1 N-terminal kinase domain; cell-free assay; 0.1 µM): 93%
Cc1cnc(Nc2ccc(C(=O)N3CCC(N4CCCC4)CC3)cc2)nc1-c1cc2ccccc2s1  remaining binding (RPS6KA1 C-terminal kinase domain; binding; 1 µM): 74%
O=C(Nc1c[nH]nc1C(=O)NC1CCNCC1)c1cc(F)cc(F)c1  remaining binding (RPS6KA1 C-terminal kinase domain; binding; 1 µM): 100%
O=C(NS(=O)(=O)c1ccc(NCC2CCOCC2)c([N+](=O)[O-])c1)c1ccc(N2CCN(Cc3ccc(C(F)(F)F)cc3-c3ccc(Cl)cc3)CC2)cc1Oc1cnc2[nH]ccc2c1  remaining binding (RPS6KA1 N-terminal kinase domain; cell-free assay; 1 µM): 95%
CC1CCCN1c1nccc(-c2cnn3ncccc23)n1 (stereo not drawn)  remaining binding (RPS6KA1 N-terminal kinase domain; binding; 1 µM): 100%
COc1cnc(Nc2cccc(S(N)(=O)=O)c2)nc1N1CCN(c2ccccc2)CC1  remaining binding (RPS6KA1 N-terminal kinase domain; binding; 1 µM): 100%
COc1cc(-c2cn(C3CCc4c(F)cccc4N(CC(F)(F)F)C3=O)nn2)ccc1-n1cnc(C)c1 (stereo not drawn)  remaining binding (RPS6KA1 C-terminal kinase domain; cell-free assay; 1 µM): 100%
O=C(NCCCN1CCOCC1)c1ccc(Nc2ncc(Cl)c(-c3ccc(Cl)s3)n2)cc1  remaining binding (RPS6KA1 C-terminal kinase domain; binding; 1 µM): 72%
CO[C@@H](C)c1c(Nc2ccc([C@H](N(C)C(=O)C3CCS(=O)(=O)CC3)C(F)(F)F)cc2)cnc2cc(Cl)nn12  remaining binding (RPS6KA1 C-terminal kinase domain; cell-free assay; 1 µM): 91%
N[C@H]1CCN(c2nccc(-c3cnn4ncccc34)n2)C1  remaining binding (RPS6KA1 N-terminal kinase domain; binding; 1 µM): 100%
O=C(c1ccc(Nc2nccc(-c3cc4ccccc4s3)n2)cc1)N1CCC(N2CCCC2)CC1  remaining binding (RPS6KA1 C-terminal kinase domain; binding; 1 µM): 60%
CN(CCCC(F)(F)F)c1nccc(-c2cnn3ncccc23)n1  remaining binding (RPS6KA1 C-terminal kinase domain; binding; 1 µM): 100%
O=C(NCCCN1CCOCC1)c1ccc(Nc2nccc(-c3cc4ccccc4s3)n2)cc1  remaining binding (RPS6KA1 C-terminal kinase domain; binding; 1 µM): 54%
O=C(NCc1ncc(C(F)(F)F)cc1Cl)c1ccc2c(c1)C1(CCS(=O)(=O)CC1)[C@H](C1CC1)N2S(=O)(=O)c1ccc(F)cc1  remaining binding (RPS6KA1 C-terminal kinase domain; cell-free assay; 1 µM): 99%
C[C@H]1CCN(c2nccc(-c3cnn4ncccc34)n2)C1  remaining binding (RPS6KA1 N-terminal kinase domain; binding; 1 µM): 94%
